Measurements from ChEMBL document CHEMBL1145590, “Discovery and initial SAR of arylsulfonylpiperazine inhibitors of 11beta-hydroxysteroid dehydrogenase type 1 (11beta-HSD1)” (Bioorg Med Chem Lett, 2008).

Legend:
[1] = biological target: 11-beta-hydroxysteroid dehydrogenase 1 (Mus musculus, UniProt P50172); assay: Inhibition of mouse recombinant 11beta-HSD1 assessed as conversion of [3H]cortisone to [3H]cortisol by SPA assay
[2] = biological target: T1, 11-beta-hydroxysteroid dehydrogenase 1 (Homo sapiens, UniProt P28845)
[3] = biological target: T1, 11-beta-hydroxysteroid dehydrogenase 1; remark: listed apart in the source
[4] = Metabolic stability in human liver microsomes after 10 mins; format: ADME, Microsome; settings: read-out: Stability
Summary of the method: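 Test compound incubated with human liver microsomes. Percent parent remaining measured at 10 min.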

[5] = Clearance in rat; format: ADME, organism-based; settings: in vivo
[6] = Oral bioavailability in rat; format: ADME, organism-based; settings: in vivo
[7] = biological target: T2, 11-beta-hydroxysteroid dehydrogenase type 2 (Homo sapiens, UniProt P80365); assay: Inhibition of 11beta-HSD2
T2 sequence (P80365 whole entry): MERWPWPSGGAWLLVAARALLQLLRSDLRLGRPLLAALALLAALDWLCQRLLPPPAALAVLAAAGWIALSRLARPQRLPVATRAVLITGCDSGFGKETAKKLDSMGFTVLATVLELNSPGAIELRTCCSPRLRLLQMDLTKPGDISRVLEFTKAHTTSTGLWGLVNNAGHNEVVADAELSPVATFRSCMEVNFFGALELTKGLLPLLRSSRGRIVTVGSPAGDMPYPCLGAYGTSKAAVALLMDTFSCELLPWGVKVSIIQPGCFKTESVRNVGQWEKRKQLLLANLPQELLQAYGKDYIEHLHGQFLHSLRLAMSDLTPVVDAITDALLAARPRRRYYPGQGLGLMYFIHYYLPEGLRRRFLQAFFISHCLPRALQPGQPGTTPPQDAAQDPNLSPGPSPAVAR

Sequence of 11-beta-hydroxysteroid dehydrogenase 1 (Mus musculus, UniProt P50172) (P50172 whole entry): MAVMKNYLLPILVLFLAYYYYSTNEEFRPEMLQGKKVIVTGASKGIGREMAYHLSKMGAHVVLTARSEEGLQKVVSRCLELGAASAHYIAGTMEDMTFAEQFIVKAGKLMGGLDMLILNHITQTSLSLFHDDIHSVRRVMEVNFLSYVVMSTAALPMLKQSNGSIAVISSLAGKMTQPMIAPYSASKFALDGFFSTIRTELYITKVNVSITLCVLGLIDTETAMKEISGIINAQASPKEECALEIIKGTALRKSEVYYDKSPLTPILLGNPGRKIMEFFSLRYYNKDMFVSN
T1 sequence (P28845 whole entry): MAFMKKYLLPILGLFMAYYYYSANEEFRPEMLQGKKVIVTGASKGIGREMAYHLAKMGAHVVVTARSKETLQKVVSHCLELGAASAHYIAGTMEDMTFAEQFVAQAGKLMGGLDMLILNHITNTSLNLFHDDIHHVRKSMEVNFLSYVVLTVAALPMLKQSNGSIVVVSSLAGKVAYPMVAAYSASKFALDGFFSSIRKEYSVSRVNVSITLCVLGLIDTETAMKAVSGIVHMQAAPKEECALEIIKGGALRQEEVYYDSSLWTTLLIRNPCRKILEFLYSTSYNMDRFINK

Question: What does the source list for `FC(F)(F)c1cccnc1N1CCN(Cc2ccccc2)CC1`?
Answer: IC50 [1]: > 1000 nM; IC50 [2]: 550 nM; IC50 [3]: 1930 nM

Question: What does the source list for `CC(C)(C)c1ccc(S(=O)(=O)N2CCN(c3ccc([N+](=O)[O-])cc3)CC2)cc1`?
Answer: IC50 [1]: 161 nM; remaining at 10 min [4]: 90%; clearance [5]: 16.7 mL/min/kg; bioavailability [6]: 7%; IC50 [2]: 10 nM; IC50 [3]: 247 nM

Question: Which results are given for `Cc1ccc(S(=O)(=O)N2CCN(c3ncccc3C(F)(F)F)CC2)cc1`?
Answer: IC50 [1]: 32 nM; IC50 [7]: > 10000 nM; IC50 [2]: 16 nM; IC50 [3]: 461 nM

Question: Which results are given for `CCc1ccc(S(=O)(=O)N2CCN(c3ncccc3C(F)(F)F)CC2)cc1`?
Answer: IC50 [1]: 53 nM; IC50 [2]: 18 nM; IC50 [3]: 510 nM

Question: With `O=S(=O)(c1ccc2ccccc2c1)N1CCN(c2ncccc2C(F)(F)F)CC1` as the compound, how does the IC50 [1] read?
Answer: 11 nM

Question: Which IC50 [1] does the source give for `O=[N+]([O-])c1ccc(S(=O)(=O)N2CCN(c3ncccc3C(F)(F)F)CC2)cc1` here?
Answer: 311 nM

Question: What about the IC50 [2] of the same compound?
Answer: 37 nM

Question: What about the IC50 [3] of the same compound?
Answer: 922 nM

Question: Which IC50 [1] does the source give for `O=S(=O)(c1cccc(C(F)(F)F)c1)N1CCN(c2ncccc2C(F)(F)F)CC1` here?
Answer: 53 nM

Question: What about the IC50 [2] of the same compound?
Answer: 64 nM

Question: And the IC50 [3]?
Answer: > 1000 nM

Question: For `CC(C)(C)c1ccc(S(=O)(=O)N2CCN(c3ncccc3C(F)(F)F)CC2)cc1`, which remaining at 10 min [4] is on record?
Answer: 61%

Question: For `C[C@H]1CN(c2ncccc2C(F)(F)F)CCN1S(=O)(=O)c1ccc(C(C)(C)C)cc1`, which IC50 [1] is on record?
Answer: 17 nM

Question: And the IC50 [2]?
Answer: 9 nM

Question: What about the IC50 [3] of the same compound?
Answer: 569 nM

Question: For `O=C(c1ccccc1)N1CCN(c2ncccc2C(F)(F)F)CC1`, which IC50 [1] is on record?
Answer: > 1000 nM

Question: What about the IC50 [2] of the same compound?
Answer: 262 nM

Question: And the IC50 [3]?
Answer: > 1000 nM

Question: With `CCC1CN(c2ncccc2C(F)(F)F)CCN1S(=O)(=O)c1ccc(C(C)(C)C)cc1` (stereo not given) as the compound, how does the IC50 [1] read?
Answer: 6 nM

Question: And the IC50 [2]?
Answer: 17 nM

Question: What about the IC50 [3] of the same compound?
Answer: > 1000 nM

Question: For `CC1CN(c2ncccc2C(F)(F)F)CCN1S(=O)(=O)c1ccc(C(C)(C)C)cc1` (stereo not given), which IC50 [1] is on record?
Answer: 4 nM

Question: And the IC50 [2]?
Answer: 9 nM

Question: And the IC50 [3]?
Answer: 632 nM

Question: Which results are given for `O=S(=O)(c1ccccc1)N1CCN(c2ncccc2C(F)(F)F)CC1`?
Answer: IC50 [1]: 122 nM; IC50 [2]: 45 nM; IC50 [3]: 724 nM

Question: Which IC50 [1] does the source give for `O=S(=O)(c1cccc2ccccc12)N1CCN(c2ncccc2C(F)(F)F)CC1` here?
Answer: 80 nM

Question: What about the IC50 [2] of the same compound?
Answer: 13 nM

Question: And the IC50 [3]?
Answer: 329 nM

Question: For `Cc1ccc(S(=O)(=O)N2CCN(c3ccccn3)CC2)cc1`, which IC50 [1] is on record?
Answer: > 1000 nM

Question: What about the IC50 [2] of the same compound?
Answer: > 1000 nM

Question: And the IC50 [3]?
Answer: > 1000 nM

Question: What does the source list for `Cc1ccc(S(=O)(=O)N2CCN(c3ncccc3C)CC2)cc1`?
Answer: IC50 [1]: 240 nM; IC50 [2]: 152 nM; IC50 [3]: > 1000 nM

Question: Which results are given for `Cc1ccc(S(=O)(=O)N2CCN(c3ncccc3Cl)CC2)cc1`?
Answer: IC50 [1]: 146 nM; IC50 [2]: 117 nM; IC50 [3]: > 1000 nM

Question: Which results are given for `Cc1ccc(S(=O)(=O)N2CCN(c3ncccc3C#N)CC2)cc1`?
Answer: IC50 [2]: 628 nM; IC50 [3]: > 1000 nM

Question: Which IC50 [1] does the source give for `CC(C)(C)c1ccc(S(=O)(=O)N2CCN(c3ccccc3F)CC2)cc1` here?
Answer: 98 nM

Question: What about the IC50 [2] of the same compound?
Answer: 106 nM

Question: And the IC50 [3]?
Answer: > 1000 nM

Question: What does the source list for `COc1ccc(S(=O)(=O)N2CCN(c3ncccc3C(F)(F)F)CC2)cc1`?
Answer: IC50 [1]: 32 nM; IC50 [2]: 19 nM; IC50 [3]: 456 nM

Question: Which results are given for `N#Cc1ccc(S(=O)(=O)N2CCN(c3ncccc3C(F)(F)F)CC2)cc1`?
Answer: IC50 [1]: 546 nM; IC50 [2]: 50 nM; IC50 [3]: 978 nM

Question: What does the source list for `C[C@@H]1CN(c2ncccc2C(F)(F)F)CCN1S(=O)(=O)c1ccc(C(C)(C)C)cc1`?
Answer: IC50 [1]: 4 nM; IC50 [2]: 11 nM; IC50 [3]: 762 nM
